# Hits are enriched below; roughly 6.8% of the tested compounds scored in any of these assays.
# M1 agonist: M1 muscarinic receptor agonists, primary screen, CHO-M1 cells, Fluo-4 calcium, agonist mode. Muscarinic acetylcholine receptor M1. Fluo-4 calcium fluorescence; stronger effect = higher value. B-score at 10 µM. 3% of 64,000 active. AID 626, 2007;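 active = fluorescence rise, raw or as B-score row- and column-corrected plate score, outside the 99.7% band of its plate's samples, either direction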
# M1 antag: antagonists of rat M1 muscarinic receptor | CHO-M1 cells, Fluo-4 calcium, ACh EC80 antagonist mode; stronger effect = lower value | B-score at 10 µM | 3.4% of 64,000 active | AID 628, 2007;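 active = calcium fluorescence response, raw or row-and-column corrected B-score, differing from the plate sample mean either way at a set confidence level, mostly lower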
# HEK293 NFkB inh: inhibitors of PMA/ionomycin-induced NF-kB reporter, primary screen, antigen receptor NF-kB inhibitor project, cell-based, HEK-293 luciferase reporter, luminescence; HEK-293 NF-kB luciferase reporter; 0.21% of 62,000 active; inhibition, % at 3 µM; AID 465, 2006;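 active = inhibition above the mean of all tested compounds plus 3 SD, cut at about 40% in these data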;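 also: 0% = stimulated DMSO wells and 100% = 10 µM reference inhibitor 5653914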
#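 Signal: luciferase luminescence; Material: HEK-293 cells with stable firefly luciferase reporter driven by four HIV NF-kB elements; Probe or stimulus: PMA with ionomycin; Replication: tested once; Times: 1 h compound pretreatment, then 16 h stimulation at 37 °C, 5% CO2; Benchmarks: DMSO and 10 µM reference inhibitor; Evaluation: per-plate % inhibition versus controls.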
# HER2 expr 66K: inhibitors of Her2 protein expression, primary screen, SKBR-3 cells, AlphaScreen, 66K library; HER2 level % of control, % at 10 µM; SKBR-3 HER2 protein level, 18-24 h; stronger effect = lower value; Receptor tyrosine-protein kinase erbB-2 (Homo sapiens), P04626; AID 645, 2007; 0.69% of 65,000 active;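 active = HER2 level under 5% of the carrier-only control; inconclusive = no clear call, values can overlap the other calls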;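 also: 100% = DMSO carrier and 0% = 500 nM PU-H71 HSP90 inhibitor; lower value means stronger loss of Her2 protein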
# Target sequence (P04626 whole entry, looked up): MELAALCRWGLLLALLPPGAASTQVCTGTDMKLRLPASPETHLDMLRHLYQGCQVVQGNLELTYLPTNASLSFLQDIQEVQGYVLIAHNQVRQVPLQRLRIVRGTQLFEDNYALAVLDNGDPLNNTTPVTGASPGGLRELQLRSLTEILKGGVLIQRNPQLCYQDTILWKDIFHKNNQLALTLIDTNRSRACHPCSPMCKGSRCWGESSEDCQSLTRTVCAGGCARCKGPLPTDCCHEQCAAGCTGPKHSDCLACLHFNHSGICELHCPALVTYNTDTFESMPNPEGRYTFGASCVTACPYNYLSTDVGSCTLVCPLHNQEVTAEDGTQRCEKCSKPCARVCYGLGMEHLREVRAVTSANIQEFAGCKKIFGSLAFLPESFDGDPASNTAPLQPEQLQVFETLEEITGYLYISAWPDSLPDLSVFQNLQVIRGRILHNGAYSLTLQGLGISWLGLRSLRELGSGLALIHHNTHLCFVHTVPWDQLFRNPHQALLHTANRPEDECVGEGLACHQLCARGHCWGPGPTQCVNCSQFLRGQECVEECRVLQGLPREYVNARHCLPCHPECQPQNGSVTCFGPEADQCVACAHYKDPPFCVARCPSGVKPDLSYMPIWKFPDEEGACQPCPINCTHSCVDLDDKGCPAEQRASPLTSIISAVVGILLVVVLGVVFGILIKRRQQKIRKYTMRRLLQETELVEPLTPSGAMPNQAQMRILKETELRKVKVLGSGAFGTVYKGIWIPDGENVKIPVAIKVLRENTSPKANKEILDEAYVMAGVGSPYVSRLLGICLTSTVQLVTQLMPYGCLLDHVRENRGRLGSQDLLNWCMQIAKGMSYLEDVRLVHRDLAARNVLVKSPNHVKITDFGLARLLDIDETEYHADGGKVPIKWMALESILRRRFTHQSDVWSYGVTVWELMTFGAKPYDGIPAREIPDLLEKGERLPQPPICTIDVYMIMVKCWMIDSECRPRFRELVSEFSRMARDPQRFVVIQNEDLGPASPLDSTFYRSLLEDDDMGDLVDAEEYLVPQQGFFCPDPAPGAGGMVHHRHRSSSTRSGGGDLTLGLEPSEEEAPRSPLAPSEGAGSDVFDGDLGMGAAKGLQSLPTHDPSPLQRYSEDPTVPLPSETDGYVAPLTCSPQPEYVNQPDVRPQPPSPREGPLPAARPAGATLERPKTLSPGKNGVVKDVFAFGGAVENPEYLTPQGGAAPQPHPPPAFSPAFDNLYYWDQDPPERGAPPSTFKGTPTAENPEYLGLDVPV
# MKP-1 inh: MKP-1 phosphatase inhibitors, primary screen, biochemical, in vitro | recombinant MKP-1, OMFP hydrolysis fluorescence | inhibition, %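 (compounds tested at a single concentration somewhere between 10 and 100 µM)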 | Dual specificity protein phosphatase 1 (Homo sapiens), P28562 | AID 374, 2006 | 0.15% of 65,000 active;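 active = inhibition above about 50%, limit read from the data; inconclusive = inhibition over screen mean plus 3 SD, below that limit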;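 also: 0% = DMSO max control wells and 100% = wells with enzyme stopped by NaOH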
# Cdc25B inh: inhibitors of Cdc25B phosphatase catalytic domain, primary screen, biochemical, OMFP fluorescence; 0.1% of 65,000 active; AID 368, 2006; inhibition, %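 (compounds tested at 10 µM final in the well)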; M-phase inducer phosphatase 2 (Homo sapiens), P30305; recombinant Cdc25B, OMFP fluorescence Ex485/Em525; in the data active = inhibition above about 50%
# Redox H2O2: redox cycling hydrogen peroxide production, dose response, artefact control, biochemical, probe assessment | shares compounds with MKP-1 inh | EC50, µM | Redox cycling H2O2 generation, DTT, phenol red/HRP | 60 tested, under 10 active; call rule not given here
# M1 agonist conf: rat M1 muscarinic receptor agonists, confirmation, CHO-M1 cells, Fluo-4 calcium, duplicate retest. fluorescence change (max-min) at 10 µM. Fluo-4 calcium fluorescence, agonist mode; actives lie on both sides. 19% of 1,700 active. AID 1488, 2009. shares compounds with M1 agonist;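 active = fluorescence change differs from the solvent-only DMSO control mean at a set confidence level in both duplicate runs; inconclusive = differs from solvent-only control mean in just one of two runs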;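 also: an EC20 dose of acetylcholine follows compound addition during the same imaging run; raw fluorescence intensity difference in instrument units with no normalization to controls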
# M4 ag counter: agonist activity at rat M4 receptor, confirmation, counter-screen for M1 allosteric modulator project, cell-based, agonist mode; shares compounds with M1 agonist; CHO M4/Gqi5 cells, Fluo-4 calcium fluorescence; actives lie on both sides; fluorescence change (max-min) at 10 µM; 9% of 1,700 active;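 active = fluorescence change differing from the plate's solvent-only control wells at 99.7% confidence in both duplicates, whether higher or lower; inconclusive = differs from solvent controls in only one of two duplicates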
# * = called active by the depositor; ? = inconclusive; . = not tested or not shown.
SMILES,M1 agonist,M1 antag,HEK293 NFkB inh,HER2 expr 66K,MKP-1 inh,Cdc25B inh,Redox H2O2,M1 agonist conf,M4 ag counter
Cc1ccccc1S(=O)(=O)Cc1ccc(C(=O)N2CCN(c3ccc(F)cc3)CC2)o1,3.21*,-0.86,-0.3,101.4,20.6,-31.3,.,-9.41,-54
CCCCCNC(=O)c1ccc2c(=O)[nH]c3c(C(=O)NCC4CCCO4)sc(=S)n3c2c1 (configuration not stated),0.306,-0.972,0.4,101.2,55.1*,-4.0,>50,.,.
Cc1cc(NC(=O)c2ccc(S(=O)(=O)N3CCCC3)cc2)nc2c1c(=O)oc1ccccc12,0.409,-0.101,-4.1,45.8,66.8*,-0.3,>50,.,.
Cc1ccc(C2/C(=C(\O)c3c(C)nc4ccccn34)C(=O)C(=O)N2CCCN(C)C)o1 (configuration not stated),-0.353,-0.199,14.5,95.3,-21.1,-0.8,.,.,.
Cn1nc(C(=O)NCC2CCCO2)c2ccccc2c1=O (configuration not stated),-0.746,-0.129,10.7,79.5,-0.1,-5.7,.,.,.
O=CN1CC(=O)N(c2ccccc2)c2c([nH]c3ccccc23)C1,-0.322,-0.0281,14.8,91.2,1.5,10.6,.,.,.
C=CCNC(=O)CC(C)C(CCCCC)C(=O)O (configuration not stated),-0.796,0.0124,3.4,91.0,16.4,-4.1,.,.,.
COc1ccc(C2C=C(c3ccccc3)Nc3ncnn32)cc1 (configuration not stated),9.71*,-0.485,10.6,96.2,-1.4,9.3,.,85.6*,69.9
Cc1ccc(N(CC(=O)NCc2ccc3c(c2)OCO3)S(=O)(=O)c2c(C)noc2C)cc1,1.53,1.67,11.9,89.1,15.9,-13.7,.,.,.
O=C(CSc1nnc(C2COc3ccccc3O2)o1)N1CCCc2ccccc21 (configuration not stated),2.5*,-1.23,5.8,89.0,-18.1,-14.9,.,?,-25.5
O=C(c1cccs1)c1no[n+]([O-])c1C(=O)c1cccs1,12.1*,-3.19*,19.1,8.8,91.2*,11.0,>50,21.1,-3.21
CCN(CC)C(=O)COc1ccc(-c2ccccc2)cc1,-0.446,-0.84,-13.5,111.2,4.9,-1.9,.,.,.
COc1ccc(-n2c(NC(=O)c3ccco3)c(C#N)c3nc4ccccc4nc32)cc1,26.7*,-0.0165,2.1,44.3,24.0,6.1,>50,23.1,30.6
OCCNc1nc(N2CCN(Cc3ccccc3)CC2)nc2ccccc12,0.125,-0.447,8.5,114.7,-19.4,-11.7,.,.,.
COc1ccc(N(C(=O)c2ccco2)S(=O)(=O)c2cccs2)cc1,-0.0323,-0.284,-1.7,56.0,4.7,-13.5,.,.,.
Cc1cc(C)n2c(SCC(=O)N3CCN(S(=O)(=O)c4ccc(Cl)cc4)CC3)nnc2n1,-0.245,0.031,15.9,107.2,56.3*,-0.7,>50,.,.
O=C(CSc1oc(-c2ccc(F)cc2)nc1S(=O)(=O)c1ccccc1)NCC1CCCO1 (configuration not stated),0.218,0.234,17.4,108.8,.,.,.,.,.
Nc1nc2c(s1)CCc1c-2cnn1-c1ccccc1,-0.2,1.15,-29.5,75.8,51.7*,18.7,>50,.,.
O=C(Nc1cccnc1)c1cnn2cccnc12,-0.533,0.000264,13.1,161.7,8.1,-4.8,.,.,.
Nc1c(N2CCCC2)cc(Cl)c2nonc12,4.15*,-0.509,19.2,117.9,71.7*,4.6,>50,8.62,-43
Cc1ccccc1NC(=O)CCN1CCCCCC1,-0.562,1.13,0.4,130.3,9.3,0.8,.,.,.
